A word on the IC50: it is the concentration needed to halve the response being measured. A lower IC50 goes with higher potency.

A short description of data set [1]: Cytotoxicity against human H125 cells assessed as zone units at 6.8 mg/mL by disk diffusion soft agar colony formation assay. It counts as functional. In outline: (§1)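 Soft agar colony formation with disk diffusion. Sample dissolved in 250 µL DMSO; a 15 µL aliquot at the stated concentration is spotted on a cellulose disk laid on agar containing the cells. After incubation, the zone of colony inhibition is measured in zone units (200 zu = 6 mm). Activity is defined as ≥300 zu.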
Background: Agar diffusion results depend on both activity and mobility in agar.

Data set [2] in a line: Cytotoxicity against human H116 cells assessed as zone units at 6.8 mg/mL by disk diffusion soft agar colony formation assay. It counts as functional. In outline: as §1
In the next data set the test system is MDA-MB-435. Description: Cytotoxicity against human MDA-MB-435 after 48 hrs by SRB assay. To be noted: MDA-MB-435, 48 h. In kind it is functional, cell-based. The essentials:
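MDA-MB-435 cells plated and left to attach and grow 24 h, then exposed to compound or ethanol vehicle for 48 h. Cells fixed with 10% trichloroacetic acid, stained with 0.4% sulforhodamine B, absorbance read at 560 nm. Full dose–response in triplicate; IC50 (50% proliferation inhibition) taken from the linear portion of the log-dose–response curve.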
(In general: Sulforhodamine B stains cellular protein and so reports cell mass.)

Data set [3] concerns L1210. The data set can be described thus: Cytotoxicity against mouse L1210 cells assessed as zone units at 6.8 mg/mL by disk diffusion soft agar colony formation assay. In kind it is functional. In outline:
as §1

Data set [4] is described as follows: Cytotoxicity against mouse CFU-GM cells assessed as zone units at 6.8 mg/mL by disk diffusion soft agar colony formation assay. It counts as cell-based. In outline:
as §1

Data set [5] relates to MC-38. Description: Cytotoxicity against mouse C38 cells assessed as zone units at 6.8 mg/mL by disk diffusion soft agar colony formation assay. It counts as functional. The essentials: as §1
A short description of data set [6]: Cytotoxicity against mouse CFU-GM cells assessed as zone units at 8.0 mg/mL by disk diffusion soft agar colony formation assay. In kind it is cell-based. In outline:
as §1

The subject of data set [7] is MC-38. Description: Cytotoxicity against mouse C38 cells assessed as zone units at 8.0 mg/mL by disk diffusion soft agar colony formation assay. It counts as functional. In outline: as §1
A short description of data set [8]: Cytotoxicity against human H125 cells assessed as zone units at 8.0 mg/mL by disk diffusion soft agar colony formation assay. It counts as functional. The essentials: as §1
Data set [9] in a line: Cytotoxicity against human H116 cells assessed as zone units at 8.0 mg/mL by disk diffusion soft agar colony formation assay. It counts as functional. The essentials:
as §1

Data set [10] deals with L1210. The data set can be described thus: Cytotoxicity against mouse L1210 cells assessed as zone units at 8.0 mg/mL by disk diffusion soft agar colony formation assay. It counts as functional. In outline:
as §1

The test system of data set [11] is MC-38. Description: Cytotoxicity against mouse C38 cells assessed as zone units at 4.0 mg/mL by disk diffusion soft agar colony formation assay. It counts as functional. In outline:
as §1

The nature of data set [12]: Cytotoxicity against mouse CFU-GM cells assessed as zone units at 4.0 mg/mL by disk diffusion soft agar colony formation assay. In kind it is cell-based. In outline: as §1
Data set [13] is described as follows: Cytotoxicity against human H125 cells assessed as zone units at 4.0 mg/mL by disk diffusion soft agar colony formation assay. In kind it is functional. In outline:
as §1

Data set [14] deals with CCRF-CEM. The data set can be described thus: Cytotoxicity against human CEM cells assessed as zone units at 4.0 mg/mL by disk diffusion soft agar colony formation assay. In kind it is functional. In outline:
as §1

Data set [15] relates to L1210. The data set can be described thus: Cytotoxicity against mouse L1210 cells assessed as zone units at 4.0 mg/mL by disk diffusion soft agar colony formation assay. It counts as functional. In outline: as §1
The nature of data set [16]: Cytotoxicity against human H116 cells assessed as zone units at 4.0 mg/mL by disk diffusion soft agar colony formation assay. It counts as functional. In outline: as §1
A short description of data set [17]: Cytotoxicity against mouse CFU-GM cells assessed as zone units at 6.0 mg/mL by disk diffusion soft agar colony formation assay. It counts as cell-based. The essentials:
as §1

Data set [18] in a line: Cytotoxicity against human H125 cells assessed as zone units at 6.0 mg/mL by disk diffusion soft agar colony formation assay. In kind it is functional. The essentials:
as §1

Data set [19] has as its system L1210. Description: Cytotoxicity against mouse L1210 cells assessed as zone units at 6.0 mg/mL by disk diffusion soft agar colony formation assay. It counts as functional. In outline:
as §1

In data set [20] the test system is MC-38. The data set can be described thus: Cytotoxicity against mouse C38 cells assessed as zone units at 6.0 mg/mL by disk diffusion soft agar colony formation assay. It counts as functional. The essentials:
as §1

The nature of data set [21]: Cytotoxicity against human H116 cells assessed as zone units at 6.0 mg/mL by disk diffusion soft agar colony formation assay. It counts as functional. In outline:
as §1

Data set [22] is described as follows: Cytotoxicity against human H125 cells assessed as zone units at 11.6 mg/mL by disk diffusion soft agar colony formation assay. It counts as functional. In outline:
as §1

The test system of data set [23] is MC-38. Description: Cytotoxicity against mouse C38 cells assessed as zone units at 11.6 mg/mL by disk diffusion soft agar colony formation assay. It counts as functional. The essentials: as §1
A short description of data set [24]: Cytotoxicity against mouse CFU-GM cells assessed as zone units at 11.6 mg/mL by disk diffusion soft agar colony formation assay. In kind it is cell-based. The essentials: as §1
The test system of data set [25] is CCRF-CEM. Description: Cytotoxicity against human CEM cells assessed as zone units at 11.6 mg/mL by disk diffusion soft agar colony formation assay. In kind it is functional. The essentials:
as §1

Data set [26] in a line: Cytotoxicity against human H116 cells assessed as zone units at 11.6 mg/mL by disk diffusion soft agar colony formation assay. In kind it is functional. The essentials:
as §1

In data set [27] the test system is L1210. The data set can be described thus: Cytotoxicity against mouse L1210 cells assessed as zone units at 11.6 mg/mL by disk diffusion soft agar colony formation assay. In kind it is functional. In outline: as §1

In brackets after ≈: the same amount, converted by molar mass. Bounds are passed on as bounds.

Take `COC1=CC(=O)[C@]2(C)O[C@@]23C[C@@H](C)O[C@@]13O`: the Activity is 0 Zone units in data set [1]; 0 Zone units in data set [2]; 50 Zone units in the data set with L1210 [3]; 0 Zone units in data set [4]; 200 Zone units in the data set on MC-38 [5]. In addition, the concentration for half-maximal inhibition (IC50) with MDA-MB-435 was > 10 µg/mL.

In the case of `COC1=CC(=O)[C@]2(C)O[C@@]23CC(C)OC13O` (stereo partly drawn) [(+)-EPOXYSERINONE B], the IC50 in the data set on MDA-MB-435 was > 10 µg/mL. Moreover, the Activity in data set [6] was found to be 400 Zone units; in the data set with MC-38 [7], 400 Zone units; in data set [8], 50 Zone units; in data set [9] it was 200 Zone units; with L1210 [10], 250 Zone units.

Regarding `COC1=CC(=O)C(C)=C(C[C@H](C)OC=O)C1=O` [(+)-FORMYLANSERINONE B], the IC50 in the data set on MDA-MB-435 was 2.9 µg/mL (≈ 12.2 µM). Besides, the Activity worked out at 250 Zone units in the data set with MC-38 [11]; 600 Zone units in data set [12]; 350 Zone units in [13]; 550 Zone units in the data set with CCRF-CEM [14]; 550 Zone units in the data set with L1210 [15]; 400 Zone units in data set [16].

Take `COC1=CC(=O)C(C)=C(CC(C)=O)C1=O` [ANSERINONE A]: in the data set with MDA-MB-435, the IC50 was 2.22 µg/mL (≈ 10.7 µM). Also, the Activity is given as 150 Zone units in data set [17]; 50 Zone units in data set [18]; 300 Zone units with L1210 [19]; 300 Zone units in the data set with MC-38 [20]; 50 Zone units in data set [21].

The compound `COC1=CC(=O)C(C)=C(C[C@H](C)O)C1=O` [ANSERINONE B] registered an IC50 in the data set on MDA-MB-435 of 3.6 µg/mL (≈ 17.1 µM). Further, the Activity is listed as 400 Zone units in data set [22]; 400 Zone units in the data set with MC-38 [23]; 650 Zone units in [24]; 650 Zone units in the data set with CCRF-CEM [25]; 400 Zone units in [26]; 700 Zone units with L1210 [27].

The values are drawn from ChEMBL document CHEMBL1146496, “Expanding the strategies in natural product studies of marine-derived fungi: a chemical investigation of penicillium obtained from deep water sediment” (J Nat Prod, 2004).
